From ChEMBL document CHEMBL4196140, “Spiro-Phthalides and Isocoumarins Isolated from the Marine-Sponge-Derived Fungus Setosphaeria sp. SCSIO41009” (J Nat Prod, 2018)
≈ marks a conversion by molar mass, not a printed value. Calls of active or inactive are those of the source. No cut-off for these calls is given here.

What was measured:
[1] = biological target: T1, Phosphotyrosine protein phosphatase (Mycobacterium tuberculosis) (UniProt A0A045ISB3); assay: Inhibition of Mycobacterium PTPB at 50 uM using p-nitrophenyl phosphate as substrate incubated for 10 mins followed by substrate addition and measured for 5 mins by spectrophotometric method
T1 sequence (whole entry): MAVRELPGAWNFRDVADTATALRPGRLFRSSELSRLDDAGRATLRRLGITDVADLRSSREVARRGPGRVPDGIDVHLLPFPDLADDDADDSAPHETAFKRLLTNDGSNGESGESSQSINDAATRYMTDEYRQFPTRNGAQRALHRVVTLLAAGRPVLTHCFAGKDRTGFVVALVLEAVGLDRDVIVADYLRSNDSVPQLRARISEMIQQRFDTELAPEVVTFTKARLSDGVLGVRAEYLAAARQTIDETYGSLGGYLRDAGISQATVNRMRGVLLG

[2] = tested on: Influenza A virus; assay: Antiviral activity against Influenza A virus H1N1 A/FM-1/1/47 infected in MDCK cells assessed as inhibition of virus-induced cytopathic effect after 48 hrs by MTT assay; type: functional, organism-based
[3] = tested on: Staphylococcus aureus; assay: Antimicrobial activity against Staphylococcus aureus by broth microdilution method; type: functional, organism-based
[4] = tested on: Colletotrichum asianum; assay: Antimicrobial activity against Colletotrichum asianum by broth microdilution method; type: functional
[5] = tested on: Colletotrichum acutatum; assay: Antimicrobial activity against Colletotrichum acutatum by broth microdilution method; type: functional
[6] = Antioxidant activity assessed as DPPH radical scavenging activity incubated for 30 mins in dark condition; type: functional
How it was run: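 Test samples in DMSO were mixed 1:9 with freshly made 0.2 mM DPPH in EtOH (DPPH stock level), giving final compound levels of 50, 25, 12.5, 6.25 and 3.125 μg/mL, in triplicate, with ascorbic acid as positive control. After 30 min in the dark, the fall in absorbance at 517 nm was read. Blank: EtOH instead of DPPH. Control: DMSO instead of sample. % scavenging = [1 − (sample − blank)/control] × 100. IC50 is the concentration scavenging 50% of radicals.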

Structure (SMILES)	inhibition [1]	inhibition [2]	Activity [3]	MIC [4] [µg/mL]	MIC [5] [µg/mL]	IC50 [6] [µM]
COc1cc(=O)oc(C)c1CCC(C)O (centres undefined)	inactive	inactive	inactive	–	–	–
CCC[C@@H]1C[C@H]2OC(=O)c3c(cc(OC)c(OC)c3O)[C@@H]2O1	inactive	inactive	inactive	–	–	–
COc1cc2c(c(O)c1OC)C(=O)O[C@@H]1C[C@H](CCCO)O[C@H]21	inactive	inactive	inactive	–	–	–
CCC(O)Cc1c(OC)cc(=O)oc1C (centres undefined)	inactive	inactive	inactive	–	–	–
C[C@@H]1C[C@@H]([C@H](O)CC2CC(=O)NC(=O)C2)C(=O)[C@@H](C)C1 [CYCLOHEXIMIDE]	–	–	–	80 (≈ 284 µM)	40 (≈ 142 µM)	–
COC(=O)CCCc1c(OC)cc(=O)oc1C	inactive	inactive	inactive	–	–	–
CCC[C@@H]1C[C@H]2OC(=O)c3c(cc(O)c(OC)c3O)[C@@H]2O1	inactive	inactive	inactive	–	–	–
COc1cc2c(c(O)c1OC)C(=O)O[C@@H]1C[C@H](CCC(=O)O)O[C@H]21	inactive	inactive	inactive	–	–	–
CCCC(=O)CC[C@H]1OC(=O)c2c1cc(O)c(OC)c2O	inactive	inactive	inactive	–	–	–
CCC[C@H]1C[C@H]2OC(=O)c3c(cc(OC)c(O)c3O)[C@H]2O1	inactive	inactive	inactive	–	–	38
CCCCC1=C(OC)C(=O)OC1(C)O (racemic)	inactive	inactive	inactive	–	–	–
CCCCc1c(OC)cc(=O)oc1C	inactive	inactive	inactive	–	–	–
CCCCOCc1c(O)cc(C)c2c1Oc1c(C)cc(O)c(C)c1OC2=O	inactive	inactive	inactive	630 (≈ 1690 µM)	630 (≈ 1690 µM)	–
CC[C@H](O)[C@H]1C[C@H]2OC(=O)c3c(cc(OC)c(OC)c3O)[C@H]2O1	inactive	inactive	inactive	–	–	–
CC[C@@H](O)[C@H]1C[C@H]2OC(=O)c3c(cc(OC)c(OC)c3O)[C@H]2O1	inactive	inactive	inactive	–	–	–
CCC[C@H]1C[C@H](O)[C@@]2(OC(=O)c3c2cc(OC)c(OC)c3O)O1	inactive	inactive	inactive	–	–	–
CCC[C@H]1C[C@H]2OC(=O)c3c(cc(OC)c(OC)c3O)[C@@H]2O1	inactive	inactive	inactive	–	–	–
O=C1O[C@H]([C@@H](O)CO)C(O)=C1O [ASCORBIC ACID]	–	–	–	–	–	39
COc1cc2c(c(O)c1OC)C(=O)O[C@@H]1C[C@H](C[C@@H](C)O)O[C@H]21	inactive	inactive	inactive	–	–	–
CCCC(=O)CC[C@@H]1OC(=O)c2c1cc(OC)c(OC)c2O	inactive	inactive	inactive	–	–	–
CCC[C@H]1C[C@H](O)[C@]2(OC(=O)c3c2cc(OC)c(OC)c3O)O1	inactive	inactive	inactive	–	–	–
COc1cc(=O)oc(C)c1CCCC(=O)O	inactive	inactive	inactive	–	–	–
COCc1c(O)cc(C)c2c1Oc1c(C)cc(O)c(C)c1OC2=O	inactive	inactive	inactive	160 (≈ 484 µM)	310 (≈ 938 µM)	–
CCCCc1c(OC)cc(=O)oc1CO	inactive	inactive	inactive	–	–	–
